Values after ≈ are worked out from the molar mass of the structure shown.
Assays:
[1] = test system: Human immunodeficiency virus 1; experiment: Antiviral activity against HIV1 NL4-3 infected in human MT4 cells assessed as inhibition of virus-induced cytopathic effect after 5 days; assay type: functional, organism-based; conditions: Human immunodeficiency virus 1, NL4-3, MT4, 120 h
How it was run: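 HIV-1 NL4-3 titered in MT-4 cells after acute infection. Infected cells were exposed to various concentrations of compound and grown 5 days. Protection from virus-induced cytopathic effect was read as viable cell number by tetrazolium (MTT) colorimetry, giving EC50.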

[2] = Cytotoxicity against human MT4 cells after 5 days by MTT assay; assay type: cell-based
How it was run: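 Uninfected MT-4 cells exposed to various compound concentrations and allowed to proliferate 5 days. Viable cells quantified by tetrazolium-based colorimetric (MTT) method to give CC50.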

[3] = Selectivity index, ratio of CC50 for human MT4 cells to EC50 for HIV1 NL4-3; assay type: toxicity, cell-based; conditions: read-out: Ratio CC50/EC50
How it was run: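 SI taken as CC50 in uninfected MT-4 cells over EC50 against HIV-1 NL4-3. Both came from parallel 5-day MTT viability read-outs, in mock-infected and in infected cells exposed to various compound concentrations.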

[4] = test system: Human immunodeficiency virus 1; experiment: Ratio of HEPT EC50 to compound EC50 for HIV1 NL4-3; assay type: functional

Row | Compound | EC50 [1] [µM] | CC50 at 120 h [2] [µg/mL] | selectivity ratio [3] | Ratio EC50 [4]
1 | C[Si](C)(C)CCOCn1c(Sc2ccccc2)cc(=O)[nH]c1=O | > 71 | > 25 |  | 
2 | C[Si](C)(C)CCOCn1c(Sc2cccc(N)c2)cc(=O)[nH]c1=O | > 68 | > 25 |  | 
3 | C[Si](C)(C)CCOCn1c(Sc2c(Cl)cccc2Cl)cc(=O)[nH]c1=O | > 25.2 | 10.6 (≈ 25.3 µM) |  | 
4 | C[Si](C)(C)CCOCn1c(Sc2cccc(Cl)c2)cc(=O)[nH]c1=O | > 30 | 11.6 (≈ 30.1 µM) |  | 
5 | CCOCn1c(Sc2ccccc2)cc(=O)[nH]c1=O | > 90 | > 25 |  | 
6 | CCOCn1c(Sc2cccc(N)c2)cc(=O)[nH]c1=O | > 85 | > 25 |  | 
7 | CCOCn1c(Sc2c(Cl)cccc2Cl)cc(=O)[nH]c1=O | > 72 | > 25 |  | 
8 | CCOCn1c(Sc2cccc(Cl)c2)cc(=O)[nH]c1=O | > 80 | > 25 |  | 
9 | Cc1ccc(C)c(Cn2c(Sc3ccccc3)cc(=O)[nH]c2=O)c1 | > 74 | > 25 |  | 
10 | Cc1ccc(C)c(Cn2c(Sc3cccc(N)c3)cc(=O)[nH]c2=O)c1 | > 71 | > 25 |  | 
11 | Cc1ccc(C)c(Cn2c(Sc3c(Cl)cccc3Cl)cc(=O)[nH]c2=O)c1 | > 61 | > 25 |  | 
12 | Cc1ccc(C)c(Cn2c(Sc3cccc(Cl)c3)cc(=O)[nH]c2=O)c1 | > 67 | > 25 |  | 
13 | Cc1c(Sc2cccc(N)c2)n(COCC[Si](C)(C)C)c(=O)[nH]c1=O | 1.15 | > 25 | > 57 | 
14 | Cc1c(Sc2c(Cl)cccc2Cl)n(COCC[Si](C)(C)C)c(=O)[nH]c1=O | > 21.3 | 9.2 (≈ 21.2 µM) |  | 
15 | Cc1c(Sc2cccc(Cl)c2)n(COCC[Si](C)(C)C)c(=O)[nH]c1=O | > 24.9 | 9.9 (≈ 24.8 µM) |  | 
16 | CCOCn1c(Sc2cccc(N)c2)c(C)c(=O)[nH]c1=O | 1.3 | > 25 | > 63 | 

Row | Compound | EC50 [1] [µM] | CC50 at 120 h [2] [µg/mL] | selectivity ratio [3] | Ratio EC50 [4]
17 | CCOCn1c(Sc2c(Cl)cccc2Cl)c(C)c(=O)[nH]c1=O | 4.7 | > 25 | > 15 | 
18 | CCOCn1c(Sc2cccc(Cl)c2)c(C)c(=O)[nH]c1=O | 0.046 | > 25 | > 1670 | 67
19 | Cc1ccc(C)c(Cn2c(Sc3ccccc3)c(C)c(=O)[nH]c2=O)c1 | 3.57 | > 25 | > 20 | 
20 | Cc1ccc(C)c(Cn2c(Sc3cccc(N)c3)c(C)c(=O)[nH]c2=O)c1 | 5.2 | > 25 | > 13 | 
21 | Cc1ccc(C)c(Cn2c(Sc3c(Cl)cccc3Cl)c(C)c(=O)[nH]c2=O)c1 | > 59 | > 25 |  | 
22 | Cc1ccc(C)c(Cn2c(Sc3cccc(Cl)c3)c(C)c(=O)[nH]c2=O)c1 | 0.868 | 13.6 (≈ 35.2 µM) | > 40 | 
23 | CCOCn1c(Sc2ccccc2)c(C)c(=S)[nH]c1=O | 1.9 | 2.38 (≈ 7.72 µM) | > 4 | 
24 | CCOCn1c(Sc2cccc(Cl)c2)c(C)c(=S)[nH]c1=O | > 4.96 | 1.7 (≈ 4.96 µM) |  | 
25 | Cc1c(Sc2ccccc2)n(COCC[Si](C)(C)C)c(=O)[nH]c1=O | > 27.3 | 9.9 (≈ 27.2 µM) |  | 
26 | CCOCn1c(Sc2ccccc2)c(C)c(=O)[nH]c1=O | 0.086 | > 25 | > 1000 | 38
27 | Cc1c(Sc2cccc(Cl)c2)n(COCCO)c(=O)[nH]c1=O | 1.2 | > 25 | > 60 | 
28 | O=C1Nc2ccc(Cl)cc2[C@@](C#CC2CC2)(C(F)(F)F)O1 [EFAVIRENZ] |  | > 1 |  | 
29 | Cc1c(Sc2ccccc2)n(COCCO)c(=O)[nH]c1=O [HEPT] | 3.28 | > 25 | > 25 | 
30 | Cc1ccnc2c1NC(=O)c1cccnc1N2C1CC1 [NEVIRAPINE] |  | > 5 |  | 
31 | Cc1cn([C@H]2C[C@H](N=[N+]=[N-])[C@@H](CO)O2)c(=O)[nH]c1=O [ZIDOVUDINE] | 0.004 | > 1 | > 1000 | 
